HIV Env fusion – HIV envelope-mediated fusion inhibition; hit rate 1.1% among 360,000; inhibition, % at 12.3 µM; HeLa-JRFL Env/CEM21 cell fusion, luciferase;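 active = mean replicate inhibition score of at least 50 and every replicate individually at or above 50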;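 also: 0% = plate neutral controls and 100% = maraviroc near 300 nM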
EWS-Fli inh – inhibitors of EWS/Fli oncoprotein transcriptional activity; A673 NR0B1-luciferase reporter, viability-normalised; inhibition, % at 12.6 µM; hit rate 0.67% among 350,000;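 active = mean inhibition of at least 50% after viability correction, with every replicate also passing that limit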;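 also: firefly luciferase signal divided by Alamar Blue viability fluorescence both relative to DMSO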
FN deposit inh – fibronectin deposition inhibition; AH1F fibroblasts, Alexa488-fibronectin deposition fluorescence, overnight; inhibition, % at 12.6 µM; hit rate 0.086% among 350,000;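 active = mean inhibition across replicates of 30% or more, regardless of how many single replicates reach that level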;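 also: positive control wells lacked labelled fibronectin entirely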
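Schedule: 1 h cell adhesion before compound, then overnight fibronectin incubation; test system: AH1F fibroblast monolayer depositing Alexa488-labelled fibronectin into matrix; quantity: 10000 AH1F cells per well; probe or stimulus: fluorescent fibronectin at 24 nM final; signal: fluorescence, ex 485 nm, em 525 nm; evaluation: percent inhibition as loss of matrix-bound fibronectin fluorescence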
PAX8 reporter – inhibitors of PAX8 transcriptional activity in RMG-I cells | RMG-I TPO-luciferase reporter, SteadyGlo, 24 h | inhibition, % at 12.6 µM | hit rate 1.2% among 360,000;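 active = mean replicate inhibition at least 60% with every replicate also reaching 60%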;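 also: luciferase light reporting Pax8 driven TPO promoter activity; plate controls were median of neutral control wells for no effect and mitoxantrone controls for full effect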
FGF22 binding – shifts melting point of recombinant human FGF22; Q9HCT0; recombinant FGF22 thermal shift, SYPRO orange fluorescence; percent of sucrose octasulfate shift, DMSO zero; activity (Tm shift, normalised), % at 9.99 µM; hit rate 1.5% among 340,000; AID 651658;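 active = mean Tm shift, scaled 0 neutral to 100 positive control, at about 1.3% or above, every replicate too, limit read from the data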
Target sequence (Q9HCT0 whole entry, looked up): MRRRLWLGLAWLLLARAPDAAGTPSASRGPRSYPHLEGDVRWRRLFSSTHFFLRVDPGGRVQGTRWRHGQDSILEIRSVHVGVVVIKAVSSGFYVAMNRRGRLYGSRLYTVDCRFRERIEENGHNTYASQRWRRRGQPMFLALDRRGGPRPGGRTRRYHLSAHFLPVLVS
PGC1a acetyl inh – PGC1a acetylation modulation, inhibitor mode. U2OS PGC1a acetylation, AlphaScreen anti-acetyl-lysine; with virally co-expressed GCN5 acetyltransferase. inhibition, % at 15.6 µM. hit rate 0.17% among 350,000. AID 651687;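 active = every replicate shows inhibition of at least 40%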;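 also: 0% = neutral control wells and 100% = positive control wells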
The depositor's hits bear a star; ? = inconclusive; · = no result given; [ ] = dose if it differs, or a comment. Hits are enriched below; roughly 3.1% of the tested compounds scored in any of these assays.

SMILES | HIV Env fusion | EWS-Fli inh | FN deposit inh | PAX8 reporter | FGF22 binding | PGC1a acetyl inh
CCN(C[C@H]1N[C@@](C)(C(=O)OC)[C@H]2C(=O)N(Cc3ccccc3)C(=O)[C@@H]12)C(=O)Nc1ccc(OC)cc1 | 46 | -1 | 7 | 13 | 0 | 9
C[C@@H]1CN([C@@H](C)CO)C(=O)c2cc(NC(=O)Nc3ccccc3)ccc2O[C@@H](C)CCCCO[C@H]1CN(C)C(=O)Cc1ccccc1 | 36[16.7 µM] | 7 | 3 | 10 | 0 | -1
CC(=O)N[C@@H]1CC[C@@H](CCNC(=O)Nc2ccc(C(F)(F)F)cc2)O[C@H]1CO | 2[16.7 µM] | -16 | -9 | 3 | 0 | 1
CC(C)NC(=O)Nc1ccc2c(c1)C(=O)N([C@@H](C)CO)C[C@H](C)[C@@H](CN(C)C(=O)NC(C)C)O2 | · | 2 | · | -8 | 0 | 0
O=C(C[C@H]1CC[C@H]2[C@@H](COC[C@@H](O)CN2S(=O)(=O)c2cccc(Cl)c2)O1)Nc1ccc(-c2ccccc2)cc1 | · | -2 | -13 | 87* | · | 12
O=C(C[C@@H]1C[C@@H]2c3cc(NS(=O)(=O)c4ccc(F)cc4)ccc3O[C@@H]2[C@@H](CO)O1)NCCc1ccccc1 | 51[16.7 µM] | 4 | · | 36 | 0 | -3
C[C@H](CO)N1C[C@H](C)[C@H](CN(C)C(=O)Nc2ccc(-c3cccs3)cc2)OCc2cnnn2CCCC1=O | 28 | -13 | 1 | 72* | 0 | -4
CNC[C@H]1Oc2ccc(NC(=O)Nc3ccc(OC)cc3)cc2CC(=O)N([C@@H](C)CO)C[C@@H]1C | -1[16.7 µM] | -2 | · | 7 | 0 | -1
O=C(NCC1CCCO1)c1ccc(NS(=O)(=O)c2ccccc2)cc1 (stereo unspecified) | -13 | 3 | -7 | 4 | 45* | 4
C[C@H]1CN([C@@H](C)CO)C(=O)c2c(c3ccccc3n2C)-c2ccccc2CO[C@@H]1CN(C)Cc1ccc(C(F)(F)F)cc1 | · | -3 | 4 | 64* | · | ·
C[C@@H]1CN([C@@H](C)CO)C(=O)Cc2cc(NC(=O)Nc3ccc(C(F)(F)F)cc3)ccc2O[C@@H]1CN(C)C(=O)Nc1ccc2c(c1)OCO2 | -91[16.7 µM] | 68* | · | ? | 0 | -17
Cc1ccc(CN2CCN(Cc3cn(C)nc3C)CC2CCO)o1 (stereo unspecified) | 17 | 8 | 0 | 21 | 43* | ·
COc1cccc(/C=N/NC(=O)c2cc(-c3ccccn3)nc3ccccc23)c1O | 3 | 9 | 22 | 68* | 0 | 14
Cc1noc(C)c1S(=O)(=O)Nc1ccc2c(c1)C(=O)N([C@H](C)CO)C[C@@H](C)[C@H](CN(C)Cc1ccc(Cl)c(Cl)c1)OCCCC[C@@H](C)O2 | 36[16.7 µM] | 22 | · | 75* | 1 | -5
CCC1(CC)N([O-])C(C)=C(c2ccccc2)[N+]1=O | · | · | · | · | · | 15
CCC(CC)c1nnc(NC(=O)CCS(=O)(=O)Cc2ccccc2)s1 | -1 | 8 | 9 | 62* | 0 | ·
CNC[C@@H]1Oc2ccc(NS(C)(=O)=O)cc2CC(=O)N([C@H](C)CO)C[C@H]1C | 65*[16.7 µM] | 2 | · | 12 | 0 | 3
CC[C@@]12C(=O)N(c3cccc(F)c3)C(=O)N1[C@H](c1cccc(C)c1)[C@@H]1C(=O)N(Cc3ccccc3)C(=O)[C@@H]12 | 21 | -8 | -3 | -12 | 0 | -5
CC(C)CC#Cc1ccc2c(c1)O[C@H](CN(C)Cc1ccncc1)[C@@H](C)CN([C@@H](C)CO)S2(=O)=O | 38[16.7 µM] | 36 | · | 73* | -1 | 0
C=CCOc1c(/C=N\NC(N)=O)cccc1OC | -5 | 6 | -1 | 1 | 0 | 3
CCCCCCCCCCCCCCCC[n+]1ccc(C(N)=O)cc1 | ? | · | -16 | 111* | · | -7
COc1ccc(S(=O)(=O)Nc2ccc3c(c2)C(=O)N([C@H](C)CO)C[C@@H](C)[C@H](CN(C)Cc2ccc(C(F)(F)F)cc2)OCCCC[C@H](C)O3)cc1 | 29[16.7 µM] | 32 | · | 26 | 0 | 7
Cc1noc2ncnc(Oc3ccccc3Cl)c12 | -10 | 2 | 5 | -19 | 43* | 2
COc1ccc(S(=O)(=O)N2CC[C@@H]3[C@@H](CO)N(C)c4ccc(-c5ccc(F)cc5)cc4[C@@H]32)cc1 | · | 42 | -45 | 66* | 0 | 4
C[C@@H]1CN([C@H](C)CO)C(=O)c2cc(NC(=O)Nc3ccc(F)cc3)ccc2O[C@@H](C)CCCCO[C@H]1CN(C)C(=O)Nc1ccc(F)cc1 | -3[16.7 µM] | 9 | 10 | 86* | 0 | 2
SMILES | HIV Env fusion | EWS-Fli inh | FN deposit inh | PAX8 reporter | FGF22 binding | PGC1a acetyl inh
COc1ccc(CN(C)C[C@H]2OCCCC[C@H](C)Oc3ccc(NS(=O)(=O)c4ccc(OC)cc4)cc3C(=O)N([C@H](C)CO)C[C@@H]2C)cc1 | -23[16.7 µM] | 78* | 5 | -4 | 0 | 9
COc1ccc(-c2c(C)n([O-])c3c([n+]2=O)CCCCC3)cc1OC | -14 | 9 | 8 | 11 | 43* | -15
COc1cc(/C=C2\SC(c3ccc(C)cc3)=NC2=O)cc(OC)c1O | · | 2 | · | · | 0 | 5
C[C@@H]1CN([C@@H](C)CO)C(=O)c2cccc(NC(=O)c3ccncc3)c2O[C@H]1CN(C)S(=O)(=O)c1cccs1 | · | -2 | · | · | 0 | -4
COCC(=O)Nc1ccc2c(c1)C(=O)N(C)C[C@H](OC)[C@H](C)CN(Cc1ccccc1OC)[C@@H](C)CO2 | · | 7 | 10 | · | 0 | -2
CCCCC#Cc1ccccc1COC[B-](F)(F)F | 8 | 0 | 18 | -7 | 1.4* | ·
FC(F)(F)c1cnc(N2CCCN(C(=S)Nc3ccccc3)CC2)c(Cl)c1 | 87* | 16 | -13 | -2 | 0 | 3
CNC[C@H]1Oc2ccc(NC(=O)Nc3c(C)noc3C)cc2C(=O)N([C@@H](C)CO)C[C@@H]1C | -12[16.7 µM] | -5 | -2 | -6 | · | 12
CCn1c(-c2ccc(Cl)cc2)n[nH]c1=S | 61* | · | 6 | · | · | 6
O=S(=O)(Nc1ccccc1)c1ccc(-c2cnc(C3CC3)o2)cc1 | 9 | · | 24 | 36 | 0 | -7
Cc1ccccc1-c1ccc([C@H]2[C@@H](CO)N3CCCCN(C(=O)Nc4cccc(F)c4)C[C@H]23)cc1 | · | 67* | · | 100* | 0 | -43
